Reference: ChEMBL document CHEMBL3124806, “Imidazopyridine-fused [1,3]-diazepinones: synthesis and antiproliferative activity” (Eur J Med Chem, 2014)

How the values were obtained:
Type in all cases: functional
[1] = tested on: RPMI-8226; experiment: Cytotoxicity against human RPMI8226 cells assessed as cell growth at 10 uM after 48 hrs by SRB assay relative to untreated control; details: RPMI-8226, 48 h, read-out: Activity
How it was run: (§1)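 NCI-60 one-dose screen: each agent added at 10 µM, cultures incubated 48 h. Endpoint by sulforhodamine B protein-binding dye read spectrophotometrically; growth expressed as percent of untreated control cells.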

[2] = tested on: COLO 205; experiment: Cytotoxicity against human COLO205 cells assessed as cell growth at 10 uM after 48 hrs by SRB assay relative to untreated control; details: COLO 205, 48 h, read-out: Activity
How it was run: (§2)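 NCI-60 panel screen at a single concentration of 10 μM with 48 h incubation. Cell density measured by sulforhodamine B protein-binding dye and read spectrophotometrically. Growth expressed as percent of untreated control cells.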

[3] = tested on: NCI-H522; experiment: Cytotoxicity against human NCI-H522 cells assessed as cell growth at 10 uM after 48 hrs by SRB assay relative to untreated control; details: NCI-H522, 48 h, read-out: Activity; how it was run: as §1
[4] = tested on: MDA-MB-231; experiment: Cytotoxicity against human MDA-MB-231 cells assessed as cell growth at 10 uM after 48 hrs by SRB assay relative to untreated control; details: MDA-MB-231, 48 h, read-out: Activity; how it was run: as §1
[5] = tested on: SK-MEL-2; experiment: Cytotoxicity against human SK-MEL-2 cells assessed as cell growth at 10 uM after 48 hrs by SRB assay relative to untreated control; details: SK-MEL-2, 48 h, read-out: Activity; how it was run: as §1
[6] = tested on: MCF7; experiment: Cytotoxicity against human MCF7 cells assessed as cell growth at 10 uM after 48 hrs by SRB assay relative to untreated control; details: MCF7, 48 h, read-out: Activity; how it was run: as §2
[7] = tested on: SF-295; experiment: Cytotoxicity against human SF295 cells assessed as cell growth at 10 uM after 48 hrs by SRB assay relative to untreated control; details: SF-295, 48 h, read-out: Activity; how it was run: as §1
[8] = tested on: LOX IMVI; experiment: Cytotoxicity against human LOXIMVI cells assessed as cell growth at 10 uM after 48 hrs by SRB assay relative to untreated control; details: read-out: Activity; how it was run: as §2
[9] = tested on: SK-OV-3; experiment: Cytotoxicity against human SKOV3 cells assessed as cell growth at 10 uM after 48 hrs by SRB assay relative to untreated control; details: SK-OV-3, 48 h, read-out: Activity
How it was run: (§3)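 NCI-60 single-dose screen. Compounds were added to the cultures at 10 μM and incubated for 48 h. The end point was sulforhodamine B protein staining read spectrophotometrically. Growth is reported as percent of untreated control cells.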

[10] = tested on: SF-268; experiment: Cytotoxicity against human SF268 cells assessed as cell growth at 10 uM after 48 hrs by SRB assay relative to untreated control; details: SF-268, 48 h, read-out: Activity; how it was run: as §1
[11] = tested on: U-251; experiment: Cytotoxicity against human U251 cells assessed as cell growth at 10 uM after 48 hrs by SRB assay relative to untreated control; details: U-251, 48 h, read-out: Activity; how it was run: as §3
[12] = tested on: UACC-62; experiment: Cytotoxicity against human UACC62 cells assessed as cell growth at 10 uM after 48 hrs by SRB assay relative to untreated control; details: UACC-62, 48 h, read-out: Activity; how it was run: as §3
[13] = tested on: RXF 393; experiment: Cytotoxicity against human RXF393 cells assessed as cell growth at 10 uM after 48 hrs by SRB assay relative to untreated control; details: RXF 393, 48 h, read-out: Activity; how it was run: as §1
[14] = tested on: KM12; experiment: Cytotoxicity against human KM12 cells assessed as cell growth at 10 uM after 48 hrs by SRB assay relative to untreated control; details: KM12, 48 h, read-out: Activity; how it was run: as §2
[15] = tested on: OVCAR-3; experiment: Cytotoxicity against human OVCAR3 cells assessed as cell growth at 10 uM after 48 hrs by SRB assay relative to untreated control; details: OVCAR-3, 48 h, read-out: Activity; how it was run: as §1
[16] = tested on: SK-MEL-5; experiment: Cytotoxicity against human SK-MEL-5 cells assessed as cell growth at 10 uM after 48 hrs by SRB assay relative to untreated control; details: SK-MEL-5, 48 h, read-out: Activity; how it was run: as §3
[17] = tested on: CCRF-CEM; experiment: Cytotoxicity against human CCRF-CEM cells assessed as cell growth at 10 uM after 48 hrs by SRB assay relative to untreated control; details: read-out: Activity; how it was run: as §2
[18] = Cytotoxicity against human NCI-ADR-RES cells assessed as cell growth at 10 uM after 48 hrs by SRB assay relative to untreated control; details: read-out: Activity; how it was run: as §1
[19] = tested on: IGROV-1; experiment: Cytotoxicity against human IGROV1 cells assessed as cell growth at 10 uM after 48 hrs by SRB assay relative to untreated control; details: IGROV-1, 48 h, read-out: Activity; how it was run: as §2
[20] = tested on: HOP-62; experiment: Cytotoxicity against human HOP62 cells assessed as cell growth at 10 uM after 48 hrs by SRB assay relative to untreated control; details: HOP-62, 48 h, read-out: Activity; how it was run: as §2
[21] = tested on: HCT-116; experiment: Cytotoxicity against human HCT116 cells assessed as cell growth at 10 uM after 48 hrs by SRB assay relative to untreated control; details: HCT-116, 48 h, read-out: Activity; how it was run: as §2
[22] = tested on: TK-10; experiment: Cytotoxicity against human TK10 cells assessed as cell growth at 10 uM after 48 hrs by SRB assay relative to untreated control; details: TK-10, 48 h, read-out: Activity; how it was run: as §3
[23] = tested on: MOLT-4; experiment: Cytotoxicity against human MOLT4 cells assessed as cell growth at 10 uM after 48 hrs by SRB assay relative to untreated control; details: MOLT-4, 48 h, read-out: Activity; how it was run: as §1
[24] = Cytotoxicity against human UO31 cells assessed as cell growth at 10 uM after 48 hrs by SRB assay relative to untreated control; details: UO-31, 48 h, read-out: Activity; how it was run: as §3
[25] = tested on: PC-3; experiment: Cytotoxicity against human PC3 cells assessed as cell growth at 10 uM after 48 hrs by SRB assay relative to untreated control; details: PC-3, 48 h, read-out: Activity; how it was run: as §1
[26] = tested on: MDA-MB-468; experiment: Cytotoxicity against human MDA-MB-468 cells assessed as cell growth at 10 uM after 48 hrs by SRB assay relative to untreated control; details: MDA-MB-468, 48 h, read-out: Activity; how it was run: as §1
[27] = tested on: HT-29; experiment: Cytotoxicity against human HT-29 cells assessed as cell growth at 10 uM after 48 hrs by SRB assay relative to untreated control; details: HT-29, 48 h, read-out: Activity; how it was run: as §2
[28] = tested on: NCI-H23; experiment: Cytotoxicity against human NCI-H23 cells assessed as cell growth at 10 uM after 48 hrs by SRB assay relative to untreated control; details: NCI-H23, 48 h, read-out: Activity; how it was run: as §1
[29] = tested on: HOP-92; experiment: Cytotoxicity against human HOP92 cells assessed as cell growth at 10 uM after 48 hrs by SRB assay relative to untreated control; details: HOP-92, 48 h, read-out: Activity; how it was run: as §2
[30] = tested on: Malme-3M; experiment: Cytotoxicity against human MALME-3M cells assessed as cell growth at 10 uM after 48 hrs by SRB assay relative to untreated control; details: read-out: Activity; how it was run: as §2
[31] = tested on: K562; experiment: Cytotoxicity against human K562 cells assessed as cell growth at 10 uM after 48 hrs by SRB assay relative to untreated control; details: K562, 48 h, read-out: Activity; how it was run: as §2

Structure (SMILES) | growth at 10 µM [1] | growth at 10 µM [2] | growth at 10 µM [3] | growth at 10 µM [4] | growth at 10 µM [5] | growth at 10 µM [6] | growth at 10 µM [7] | growth at 10 µM [8] | growth at 10 µM [9] | growth at 10 µM [10] | growth at 10 µM [11] | growth at 10 µM [12] | growth at 10 µM [13] | growth at 10 µM [14] | growth at 10 µM [15] | growth at 10 µM [16] | growth at 10 µM [17] | growth at 10 µM [18] | growth at 10 µM [19] | growth at 10 µM [20] | also measured
O=C1c2c(nc3ccccn23)NC(=O)N2CCC[C@@H]12 | 103% | 123% | 106% | 118% | 107% | 99.9% | 100% | 92.8% | 99.7% | 100% | 95.8% | 104% | 104% | 105% | 108% | 99.5% | 102% | 100% | 109% | 97.1% | growth at 10 µM [21]: 89%; growth at 10 µM [22]: 99.6%; growth at 10 µM [23]: 120%; growth at 10 µM [24]: 95.1%; growth at 10 µM [25]: 93.8%; growth at 10 µM [26]: 93.5%; growth at 10 µM [27]: 106%; growth at 10 µM [28]: 98.5%; growth at 10 µM [29]: 86.2%; growth at 10 µM [30]: 93.1%
C[C@@H]1NC(c2ccc(Br)cc2)=Nc2nc3ccccn3c2C1=O | 94% | 26.3% | 34.8% | 52.7% | 47.4% | 20.9% | 40.9% | 52.4% | 72% | 83.4% | 54% | 49.2% | 68.2% | 29.6% | 17.3% | 31.9% | 79.4% | 39.4% | 43.1% | 55.8% | growth at 10 µM [31]: 24.3%; growth at 10 µM [21]: 29.2%; growth at 10 µM [22]: 110%; growth at 10 µM [23]: 57.5%; growth at 10 µM [24]: 62%; growth at 10 µM [25]: 63.2%; growth at 10 µM [26]: -0.5%; growth at 10 µM [27]: 17.5%; growth at 10 µM [28]: 53.7%; growth at 10 µM [29]: 59.5%; growth at 10 µM [30]: 51.8%
Cc1ccc(C2=Nc3nc4ccccn4c3C(=O)[C@H](Cc3ccccc3)N2)cc1 | 107% | 113% | 98.1% | 93.7% | 105% | 76.2% | 84% | 85.8% | 109% | 97.4% | 99.3% | 93.2% | 95.7% | 92.9% | 99.3% | 86.5% | 103% | 87.1% | 89.1% | 75.9% | growth at 10 µM [31]: 87.9%; growth at 10 µM [21]: 94.3%; growth at 10 µM [22]: 135%; growth at 10 µM [23]: 92.8%; growth at 10 µM [24]: 77%; growth at 10 µM [25]: 80.7%; growth at 10 µM [26]: 84.5%; growth at 10 µM [27]: 114%; growth at 10 µM [28]: 82.5%; growth at 10 µM [29]: 88.3%; growth at 10 µM [30]: 99.9%
Cc1ccc(C2=Nc3nc4ccccn4c3C(=O)[C@H](C)N2)cc1 | 88.6% | 80.4% | 66.5% | 79.7% | 69.5% | 71.2% | 87.4% | 88.6% | 90.2% | 99.7% | 95.5% | 80.1% | 105% | 70.3% | 90.4% | 81.7% | 85.2% | 79.6% | 70.9% | 62.9% | growth at 10 µM [31]: 47.1%; growth at 10 µM [21]: 91.1%; growth at 10 µM [22]: 96%; growth at 10 µM [23]: 75.9%; growth at 10 µM [24]: 45.9%; growth at 10 µM [25]: 72.9%; growth at 10 µM [26]: 91.1%; growth at 10 µM [27]: 82.8%; growth at 10 µM [28]: 85%; growth at 10 µM [29]: 66.3%; growth at 10 µM [30]: 82.6%
C[C@@H]1NC(c2ccccc2)=Nc2nc3ccccn3c2C1=O | 85.7% | 109% | 95.4% | 89.8% | 110% | 67.2% | 89% | 84.2% | 101% | 103% | 102% | 104% | 104% | 98.9% | 103% | 99.2% | 104% | 97.4% | 88.2% | 102% | growth at 10 µM [31]: 108%; growth at 10 µM [21]: 98.4%; growth at 10 µM [22]: 135%; growth at 10 µM [23]: 98.2%; growth at 10 µM [24]: 82.5%; growth at 10 µM [25]: 82.5%; growth at 10 µM [26]: 99.9%; growth at 10 µM [27]: 113%; growth at 10 µM [28]: 91.9%; growth at 10 µM [29]: 75.5%; growth at 10 µM [30]: 99.5%
C[C@@H]1NC(c2ccc(N(C)C)cc2)=Nc2nc3ccccn3c2C1=O | 84.9% | 94.2% | 79.4% | 78.9% | 88.6% | 66% | 92.1% | 87% | 91% | 103% | 94.8% | 83.7% | 111% | 96.3% | 101% | 95.4% | 88.7% | 80.3% | 84.8% | 74.2% | growth at 10 µM [31]: 82.2%; growth at 10 µM [21]: 101%; growth at 10 µM [22]: 86%; growth at 10 µM [23]: 84.2%; growth at 10 µM [24]: 53.7%; growth at 10 µM [26]: 72.3%; growth at 10 µM [27]: 101%; growth at 10 µM [28]: 79.8%; growth at 10 µM [29]: 33%; growth at 10 µM [30]: 100%
